Holding throughout (assay type): functional, organism-based
The subject of one assay is Klebsiella pneumoniae. Nature of the assay: Antibacterial activity against Klebsiella pneumoniae ATCC 13883 after 6 to 8 hrs. The essentials:
(§1)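 Stagnant liquid-culture proliferation assay at 37°C in broth cation-adjusted with 25 mg/L Ca²⁺ and 12.5 mg/L Mg²⁺, with compounds stamped into the wells. […] OD600 turbidity was read at 6–8 h (K. pneumoniae, E. cloacae, P. aeruginosa) or 24 h (A. baumannii). EC50 came from non-linear regression, averaged in log form over replicates.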

A further assay relates to Acinetobacter baumannii. Description: Antibacterial activity against Acinetobacter baumannii ATCC 19606 after 24 hrs. To be noted: ATCC 19606 = CIP 70.34 = JCM 6841. The method in brief: as §1
Another assay deals with Pseudomonas aeruginosa. Description: Antibacterial activity against Pseudomonas aeruginosa ATCC 10145 after 6 to 8 hrs. The essentials: as §1
In a further assay the test system is Enterobacter cloacae. Nature of the assay: Antibacterial activity against Enterobacter cloacae subsp. cloacae ATCC 13047 after 6 to 8 hrs. The essentials: as §1

Calls of active or inactive are those of the source. The rule behind the calls is not given here.

Turning to `O=c1ccc2cc(S(=O)(=O)Nc3ccc(-c4nc5cc(NS(=O)(=O)c6ccc7oc(=O)ccc7c6)ccc5o4)cc3)ccc2o1`, the outcome in the assay with Klebsiella pneumoniae, with Acinetobacter baumannii, in the assay on Pseudomonas aeruginosa and in the assay on Enterobacter cloacae was inactive.

In the case of `Cc1ccc(S(=O)(=O)Nc2ccc(-c3nc4cc(NS(=O)(=O)c5ccc(C)cc5)ccc4o3)cc2)cc1`, the outcome in the assay on Klebsiella pneumoniae, with Acinetobacter baumannii, in the assay with Pseudomonas aeruginosa and in the assay with Enterobacter cloacae was inactive.

On to `Cc1ccccc1S(=O)(=O)Nc1ccc(-c2nc3cc(NS(=O)(=O)c4ccccc4C)ccc3o2)cc1`, for which the result with Klebsiella pneumoniae, with Acinetobacter baumannii, in the assay on Pseudomonas aeruginosa and in the assay with Enterobacter cloacae was inactive.

In the case of `O=S(=O)(Nc1ccc(-c2nc3cc(NS(=O)(=O)c4ccccc4F)ccc3o2)cc1)c1ccccc1F`, the result with Klebsiella pneumoniae, with Acinetobacter baumannii, with Pseudomonas aeruginosa and in the assay with Enterobacter cloacae was inactive.

As for `O=C(O)c1ccc(S(=O)(=O)Nc2ccc(-c3nc4cc(NS(=O)(=O)c5ccc(C(=O)O)cc5)ccc4o3)cc2)cc1`, the result with Klebsiella pneumoniae, in the assay on Acinetobacter baumannii, in the assay with Pseudomonas aeruginosa and in the assay with Enterobacter cloacae was inactive.

Consider `O=S(=O)(Nc1ccc(-c2nc3cc(NS(=O)(=O)c4ccccc4C(F)(F)F)ccc3o2)cc1)c1ccccc1C(F)(F)F`, for which the result in the assay with Klebsiella pneumoniae, in the assay with Acinetobacter baumannii, with Pseudomonas aeruginosa and in the assay on Enterobacter cloacae was inactive.

For `O=S(=O)(Nc1ccc(-c2nc3cc(NS(=O)(=O)c4cccc(Br)c4)ccc3o2)cc1)c1cccc(Br)c1`, the outcome in the assay on Klebsiella pneumoniae, in the assay with Acinetobacter baumannii, with Pseudomonas aeruginosa and in the assay on Enterobacter cloacae was inactive.

`COC(=O)c1ccc(S(=O)(=O)Nc2ccc(-c3nc4cc(NS(=O)(=O)c5ccc(C(=O)OC)cc5)ccc4o3)cc2)cc1`: the result with Klebsiella pneumoniae, in the assay with Acinetobacter baumannii, in the assay on Pseudomonas aeruginosa and in the assay with Enterobacter cloacae was inactive.

Consider `COc1ccc(S(=O)(=O)Nc2ccc(-c3nc4cc(NS(=O)(=O)c5ccc(OC)cc5)ccc4o3)cc2)cc1`, for which the result with Klebsiella pneumoniae, with Acinetobacter baumannii, in the assay on Pseudomonas aeruginosa and in the assay with Enterobacter cloacae was inactive.

For `O=S(=O)(Nc1ccc(-c2nc3cc(NS(=O)(=O)c4cccc(O)c4)ccc3o2)cc1)c1cccc(O)c1`, the result in the assay with Klebsiella pneumoniae, with Acinetobacter baumannii, with Pseudomonas aeruginosa and in the assay on Enterobacter cloacae was inactive.

On to `O=S(=O)(Nc1ccc(-c2nc3cc(NS(=O)(=O)c4ccc(F)cc4)ccc3o2)cc1)c1ccc(F)cc1`, for which the outcome with Klebsiella pneumoniae, in the assay on Acinetobacter baumannii, in the assay on Pseudomonas aeruginosa and with Enterobacter cloacae was inactive.

On to `O=S(=O)(Nc1ccc(-c2nc3cc(NS(=O)(=O)c4cccc5ccccc45)ccc3o2)cc1)c1cccc2ccccc12`, for which the outcome in the assay on Klebsiella pneumoniae, with Acinetobacter baumannii, in the assay on Pseudomonas aeruginosa and in the assay on Enterobacter cloacae was inactive.

For `O=S(=O)(Nc1ccc(-c2nc3cc(NS(=O)(=O)c4ccc5ccccc5c4)ccc3o2)cc1)c1ccc2ccccc2c1`, the outcome with Klebsiella pneumoniae, in the assay on Acinetobacter baumannii, in the assay on Pseudomonas aeruginosa and in the assay on Enterobacter cloacae was inactive.

For `O=S(=O)(Nc1ccc2oc(-c3ccc(NS(=O)(=O)c4ccc5ncsc5c4)cc3)nc2c1)c1ccc2scnc2c1`, the result in the assay on Klebsiella pneumoniae, in the assay on Acinetobacter baumannii, with Pseudomonas aeruginosa and in the assay on Enterobacter cloacae was inactive.

With `O=[N+]([O-])c1ccccc1S(=O)(=O)Nc1ccc(-c2nc3cc(NS(=O)(=O)c4ccccc4[N+](=O)[O-])ccc3o2)cc1`, the outcome with Klebsiella pneumoniae, with Acinetobacter baumannii, with Pseudomonas aeruginosa and in the assay with Enterobacter cloacae was inactive.

As to `O=S(=O)(Nc1ccc(-c2nc3cc(NS(=O)(=O)c4cccc5nonc45)ccc3o2)cc1)c1cccc2nonc12`, the outcome with Klebsiella pneumoniae, with Acinetobacter baumannii, in the assay with Pseudomonas aeruginosa and in the assay on Enterobacter cloacae was inactive.

For the molecule `Cc1ccc(S(=O)(=O)Nc2ccc(-c3nc4ccc(NS(=O)(=O)c5ccc(C)cc5)cc4[nH]3)cc2)cc1`, the result in the assay on Klebsiella pneumoniae, in the assay on Acinetobacter baumannii, with Pseudomonas aeruginosa and in the assay with Enterobacter cloacae was inactive.

As to `O=C(O)c1ccccc1S(=O)(=O)Nc1ccc(-c2nc3cc(NS(=O)(=O)c4ccccc4C(=O)O)ccc3o2)cc1`, the outcome in the assay on Klebsiella pneumoniae, in the assay on Acinetobacter baumannii, with Pseudomonas aeruginosa and in the assay with Enterobacter cloacae was inactive.

On to `O=S(=O)(Nc1ccc(-c2nc3cc(NS(=O)(=O)c4cccc(Cl)c4)ccc3o2)cc1)c1cccc(Cl)c1`, for which the outcome with Klebsiella pneumoniae, in the assay on Acinetobacter baumannii, in the assay with Pseudomonas aeruginosa and in the assay on Enterobacter cloacae was inactive.

On to `N#Cc1cccc(S(=O)(=O)Nc2ccc(-c3nc4cc(NS(=O)(=O)c5cccc(C#N)c5)ccc4o3)cc2)c1`, for which the outcome in the assay on Klebsiella pneumoniae, in the assay on Acinetobacter baumannii, with Pseudomonas aeruginosa and in the assay on Enterobacter cloacae was inactive.

Consider `Cc1cccc(S(=O)(=O)Nc2ccc(-c3nc4cc(NS(=O)(=O)c5cccc(C)c5)ccc4o3)cc2)c1`, for which the outcome in the assay with Klebsiella pneumoniae, in the assay on Acinetobacter baumannii, with Pseudomonas aeruginosa and in the assay with Enterobacter cloacae was inactive.

Turning to `Nc1ccc(S(=O)(=O)Nc2ccc(-c3nc4cc(NS(=O)(=O)c5ccc(N)cc5)ccc4o3)cc2)cc1`, the result in the assay with Klebsiella pneumoniae, with Acinetobacter baumannii, with Pseudomonas aeruginosa and in the assay with Enterobacter cloacae was inactive.

Turning to `O=S(=O)(Nc1ccc(-c2nc3cc(NS(=O)(=O)c4ccc(O)cc4)ccc3o2)cc1)c1ccc(O)cc1`, the result in the assay with Klebsiella pneumoniae, in the assay on Acinetobacter baumannii, in the assay on Pseudomonas aeruginosa and in the assay on Enterobacter cloacae was Active.

With `O=S(=O)(Nc1ccc(-c2nc3cc(NS(=O)(=O)c4cccc(F)c4)ccc3o2)cc1)c1cccc(F)c1`, the result in the assay with Klebsiella pneumoniae, with Acinetobacter baumannii, with Pseudomonas aeruginosa and with Enterobacter cloacae was inactive.

`O=S(=O)(Nc1ccc(-c2nc3cc(NS(=O)(=O)c4ccc(C(F)(F)F)cc4)ccc3o2)cc1)c1ccc(C(F)(F)F)cc1`: the outcome with Klebsiella pneumoniae, in the assay with Acinetobacter baumannii, with Pseudomonas aeruginosa and with Enterobacter cloacae was inactive.

For the molecule `O=S(=O)(Nc1ccc(-c2nc3cc(NS(=O)(=O)c4ccccc4Br)ccc3o2)cc1)c1ccccc1Br`, the result with Klebsiella pneumoniae, in the assay on Acinetobacter baumannii, in the assay with Pseudomonas aeruginosa and in the assay with Enterobacter cloacae was inactive.

In the case of `O=S(=O)(Cc1ccccc1)Nc1ccc(-c2nc3cc(NS(=O)(=O)Cc4ccccc4)ccc3o2)cc1`, the outcome in the assay with Klebsiella pneumoniae, with Acinetobacter baumannii, in the assay on Pseudomonas aeruginosa and in the assay on Enterobacter cloacae was inactive.

In the case of `O=S(=O)(Nc1ccc(-c2nc3cc(NS(=O)(=O)c4ccccc4O)ccc3o2)cc1)c1ccccc1O`, the result with Klebsiella pneumoniae, in the assay on Acinetobacter baumannii, with Pseudomonas aeruginosa and in the assay on Enterobacter cloacae was inactive.

For `COC(=O)c1ccccc1S(=O)(=O)Nc1ccc(-c2nc3cc(NS(=O)(=O)c4ccccc4C(=O)OC)ccc3o2)cc1`, the result in the assay on Klebsiella pneumoniae, in the assay on Acinetobacter baumannii, with Pseudomonas aeruginosa and with Enterobacter cloacae was inactive.

On to `Nc1ccccc1S(=O)(=O)Nc1ccc(-c2nc3cc(NS(=O)(=O)c4ccccc4N)ccc3o2)cc1`, for which the outcome in the assay on Klebsiella pneumoniae, in the assay with Acinetobacter baumannii, with Pseudomonas aeruginosa and in the assay with Enterobacter cloacae was inactive.

Consider `O=S(=O)(Nc1ccc(-c2nc3cc(NS(=O)(=O)c4ccccc4)ccc3o2)cc1)c1ccccc1`, for which the result with Klebsiella pneumoniae, in the assay on Acinetobacter baumannii, in the assay on Pseudomonas aeruginosa and in the assay on Enterobacter cloacae was inactive.

As for `O=S(=O)(Nc1ccc(-c2nc3cc(NS(=O)(=O)c4cccc5nsnc45)ccc3o2)cc1)c1cccc2nsnc12`, the result in the assay with Klebsiella pneumoniae, with Acinetobacter baumannii, in the assay with Pseudomonas aeruginosa and in the assay on Enterobacter cloacae was inactive.

For the molecule `O=[N+]([O-])c1cccc(S(=O)(=O)Nc2ccc(-c3nc4cc(NS(=O)(=O)c5cccc([N+](=O)[O-])c5)ccc4o3)cc2)c1`, the result in the assay with Klebsiella pneumoniae, with Acinetobacter baumannii, with Pseudomonas aeruginosa and in the assay with Enterobacter cloacae was inactive.
